Assay results as given in PMC6399515 (Insect Biochemistry and Molecular Biology, 2016).

Key:
CYP6M2 = CYP6M2 (Anopheles gambiae, UniProt Q7Q449)
CYP6Z2 [1] = biological target: T1, CYP6Z2 (Anopheles gambiae, UniProt A8I285)
T1 sequence (A8I285 1-492): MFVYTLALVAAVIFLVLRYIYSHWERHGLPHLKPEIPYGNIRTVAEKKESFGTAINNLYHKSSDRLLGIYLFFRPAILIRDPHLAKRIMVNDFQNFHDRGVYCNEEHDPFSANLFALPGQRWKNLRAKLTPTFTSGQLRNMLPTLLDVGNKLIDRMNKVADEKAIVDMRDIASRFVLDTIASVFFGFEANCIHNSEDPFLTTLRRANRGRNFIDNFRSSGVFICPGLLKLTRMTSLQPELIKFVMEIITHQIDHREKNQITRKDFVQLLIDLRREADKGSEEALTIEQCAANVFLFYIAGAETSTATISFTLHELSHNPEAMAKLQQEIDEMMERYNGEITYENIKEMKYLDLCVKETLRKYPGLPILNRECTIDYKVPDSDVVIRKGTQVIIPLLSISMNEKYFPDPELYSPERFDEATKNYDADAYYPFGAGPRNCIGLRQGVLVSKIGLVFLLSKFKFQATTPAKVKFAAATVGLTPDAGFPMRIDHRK
T1 sequence (Q86QH5 1-679 partner): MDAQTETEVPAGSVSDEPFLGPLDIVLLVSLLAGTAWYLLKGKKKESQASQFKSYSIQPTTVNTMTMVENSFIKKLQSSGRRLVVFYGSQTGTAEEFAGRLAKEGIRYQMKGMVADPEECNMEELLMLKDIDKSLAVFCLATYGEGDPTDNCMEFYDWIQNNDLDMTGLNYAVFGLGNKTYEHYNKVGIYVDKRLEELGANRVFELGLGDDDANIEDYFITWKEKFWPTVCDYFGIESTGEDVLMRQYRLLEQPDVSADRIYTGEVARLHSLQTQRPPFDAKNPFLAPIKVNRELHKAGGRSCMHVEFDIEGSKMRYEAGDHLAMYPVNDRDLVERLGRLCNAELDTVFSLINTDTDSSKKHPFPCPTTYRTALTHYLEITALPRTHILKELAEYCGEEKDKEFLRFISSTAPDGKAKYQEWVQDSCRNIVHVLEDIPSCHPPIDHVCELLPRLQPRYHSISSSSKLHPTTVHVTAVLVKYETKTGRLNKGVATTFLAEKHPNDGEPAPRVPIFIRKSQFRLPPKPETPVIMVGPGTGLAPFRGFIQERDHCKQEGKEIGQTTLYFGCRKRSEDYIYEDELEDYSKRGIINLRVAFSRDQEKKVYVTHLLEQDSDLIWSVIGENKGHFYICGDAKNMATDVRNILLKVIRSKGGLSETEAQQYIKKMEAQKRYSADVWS
T1 sequence (Q86QH4 1-128 partner): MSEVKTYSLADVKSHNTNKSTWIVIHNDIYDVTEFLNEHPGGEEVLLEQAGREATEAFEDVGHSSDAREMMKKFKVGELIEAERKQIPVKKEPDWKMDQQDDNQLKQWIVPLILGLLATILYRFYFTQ

CYP6P3 [2] = biological target: T2, CYP6P3 (Anopheles gambiae, UniProt Q8T632)
T2 sequence (Q8T632 1-509): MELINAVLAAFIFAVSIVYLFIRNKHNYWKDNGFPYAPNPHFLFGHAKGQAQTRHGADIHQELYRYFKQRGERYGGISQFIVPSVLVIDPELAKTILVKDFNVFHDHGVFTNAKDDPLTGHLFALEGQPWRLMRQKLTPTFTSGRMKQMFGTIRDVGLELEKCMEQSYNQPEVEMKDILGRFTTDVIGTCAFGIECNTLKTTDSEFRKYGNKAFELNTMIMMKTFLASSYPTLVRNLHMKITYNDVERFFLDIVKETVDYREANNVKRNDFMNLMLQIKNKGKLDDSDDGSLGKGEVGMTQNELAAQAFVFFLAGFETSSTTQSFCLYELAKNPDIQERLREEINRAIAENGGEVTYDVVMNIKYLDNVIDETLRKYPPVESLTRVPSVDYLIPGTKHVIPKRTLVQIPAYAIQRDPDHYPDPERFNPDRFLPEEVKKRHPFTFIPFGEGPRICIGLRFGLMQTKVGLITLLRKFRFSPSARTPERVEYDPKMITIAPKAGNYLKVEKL
T2 sequence (Q86QH5 1-679 partner): T1 sequence (Q86QH5 1-679 partner)
T2 sequence (Q86QH4 1-128 partner): T1 sequence (Q86QH4 1-128 partner)

CYP6P3 [3] = biological target: T2, CYP6P3; assay: Reciprocal IC50 of CYP6P3 metabolism of PPF and permethrin; format: biochemical
How it was run: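 CYP6P3 was expressed with AgCPR in E. coli JM109 membranes, with b5 added at 10:1 b5:P450. Reactions ran at 30 °C for 90 min with shaking: 0.1 μM P450, 1.0 μM b5, 0.2 M Tris-HCl pH 7.4, 0.25 mM MgCl2, NADPH-regenerating system. PPF (0–1.6 mM) or permethrin (0–3.2 mM) was titrated against the other at fixed 20 μM. Substrate loss was read by C18 HPLC at 232 nm, triplicate controls.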

CYP6Z2 [4] = biological target: T1, CYP6Z2; assay: biochemical
CYP9J5 = biological target: T3, CYP9J5 (Anopheles gambiae, UniProt Q5TN57); assay: biochemical
T3 sequence (Q5TN57 1-545): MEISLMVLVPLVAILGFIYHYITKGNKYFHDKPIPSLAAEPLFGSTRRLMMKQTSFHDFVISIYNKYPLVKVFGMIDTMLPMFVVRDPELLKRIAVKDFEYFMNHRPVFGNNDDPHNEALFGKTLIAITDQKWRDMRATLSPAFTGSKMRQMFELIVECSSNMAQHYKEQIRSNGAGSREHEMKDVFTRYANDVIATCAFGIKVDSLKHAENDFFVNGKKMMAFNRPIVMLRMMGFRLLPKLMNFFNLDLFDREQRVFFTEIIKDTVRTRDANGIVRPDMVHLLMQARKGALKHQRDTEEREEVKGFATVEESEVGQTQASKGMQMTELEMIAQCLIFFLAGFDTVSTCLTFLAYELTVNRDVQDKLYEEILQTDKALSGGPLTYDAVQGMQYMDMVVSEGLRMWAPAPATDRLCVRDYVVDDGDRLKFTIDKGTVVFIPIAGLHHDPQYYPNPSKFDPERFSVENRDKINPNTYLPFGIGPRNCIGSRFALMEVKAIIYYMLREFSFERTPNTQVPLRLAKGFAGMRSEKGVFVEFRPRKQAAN
T3 sequence (Q86QH5 1-679 partner): T1 sequence (Q86QH5 1-679 partner)
T3 sequence (Q86QH4 1-128 partner): T1 sequence (Q86QH4 1-128 partner)

[5] = category of inhibition of DEF metabolism

CYP6M2, sequence (Q7Q449 1-499, one chain of several): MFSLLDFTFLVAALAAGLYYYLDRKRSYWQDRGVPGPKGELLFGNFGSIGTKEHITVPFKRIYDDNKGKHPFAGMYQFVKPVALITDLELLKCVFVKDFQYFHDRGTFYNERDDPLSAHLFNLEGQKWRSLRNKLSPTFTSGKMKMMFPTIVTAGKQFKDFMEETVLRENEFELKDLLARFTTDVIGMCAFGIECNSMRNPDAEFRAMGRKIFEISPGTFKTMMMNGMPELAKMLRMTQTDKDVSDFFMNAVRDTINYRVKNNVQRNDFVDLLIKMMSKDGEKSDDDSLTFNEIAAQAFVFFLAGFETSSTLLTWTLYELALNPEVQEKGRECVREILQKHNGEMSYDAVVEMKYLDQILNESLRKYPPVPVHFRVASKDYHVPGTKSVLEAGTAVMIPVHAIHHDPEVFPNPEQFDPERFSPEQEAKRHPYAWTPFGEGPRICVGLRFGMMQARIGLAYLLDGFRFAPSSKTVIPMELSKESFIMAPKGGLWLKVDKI

| SMILES | Inhibition ratio (%): reduction of PPF depletion caused by PBO (CYP6M2) [%] | Inhibition ratio (%): reduction of PPF depletion caused by PBO (CYP6Z2 [1]) [%] | Inhibition ratio (%): reduction of PPF depletion caused by PBO (CYP6P5) [%] | Inhibition ratio (%): reduction of PPF depletion caused by PBO (CYP6P3 [2]) [%] | IC50 (CYP6P3 [3]) [µM] | IC50 (CYP6Z2 [4]; IC50 of DEF metabolism) [µM] | IC50 (CYP6Z2 [4]; [5]) [µM] | IC50 (CYP9J5) [µM] | % PPF depletion + PBO (CYP6M2; Anopheles gambiae, pH 7.4) [%] | % PPF depletion −PBO (CYP6M2; Anopheles gambiae, pH 7.4) [%] | % PPF depletion + PBO (CYP6Z2 [1]; Anopheles gambiae, pH 7.4) [%] | % PPF depletion −PBO (CYP6Z2 [1]; Anopheles gambiae, pH 7.4) [%] | % PPF depletion + PBO (CYP6P5; Anopheles gambiae, pH 7.4) [%] | % PPF depletion −PBO (CYP6P5; Anopheles gambiae, pH 7.4) [%] | % PPF depletion + PBO (CYP6P3 [2]; Anopheles gambiae, pH 7.4) [%] |
| --- | --- | --- | --- | --- | --- | --- | --- | --- | --- | --- | --- | --- | --- | --- | --- |
| CCCCOCCOCCOCc1cc2c(cc1CCC)OCO2 [PBO, piperonyl butoxide] | 95.3 | 87.3 | 95.4 | 91.3 |  |  |  |  |  |  |  |  |  |  |  |
| CC1(C)C(C=C(Cl)Cl)C1C(=O)OCc1cccc(Oc2ccccc2)c1 (mixture of isomers) [Permethrin, 3-phenoxybenzyl (1R,S)-cis,trans-3-(2,2-dichlorovinyl)-2,2-dimethylcyclopropanecarboxylate] |  |  |  |  | 61.2 | 13.7 | > 10 | 6.47 |  |  |  |  |  |  |  |
| CC(COc1ccc(Oc2ccccc2)cc1)Oc1ccccn1 (stereo not shown) [PPF, pyriproxyfen] |  |  |  |  | 92.7 | 2.23 | 1 to 10 | 19 | 1.44 ± 0.67 | 30.93 ± 4.65 | 8.41 ± 1.58 | 66.26 ± 3.02 | 2.40 ± 2.01 | 39.96 ± 1.04 | 8.68 ± 1.74 |
